# Source: PubChem (The Scripps Research Institute Molecular Screening Center)
# DDE Tn6 FP inh: DD(E)-Tn6 binding inhibition, primary FP screen; Fibrin DD(E) TRITC-Tn6 fluorescence polarization displacement; 0.21% of 370,000 active; P02675; inhibition, % at 8.3 µM;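 active means inhibition above a per-campaign cutoff: mean of compounds within control limits plus 3 SD, cut at about 15% in these data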;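 further: 0% = median of all compound wells on the plate and 100% = blocking peptide control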
# Target sequence (P02675 whole entry, looked up): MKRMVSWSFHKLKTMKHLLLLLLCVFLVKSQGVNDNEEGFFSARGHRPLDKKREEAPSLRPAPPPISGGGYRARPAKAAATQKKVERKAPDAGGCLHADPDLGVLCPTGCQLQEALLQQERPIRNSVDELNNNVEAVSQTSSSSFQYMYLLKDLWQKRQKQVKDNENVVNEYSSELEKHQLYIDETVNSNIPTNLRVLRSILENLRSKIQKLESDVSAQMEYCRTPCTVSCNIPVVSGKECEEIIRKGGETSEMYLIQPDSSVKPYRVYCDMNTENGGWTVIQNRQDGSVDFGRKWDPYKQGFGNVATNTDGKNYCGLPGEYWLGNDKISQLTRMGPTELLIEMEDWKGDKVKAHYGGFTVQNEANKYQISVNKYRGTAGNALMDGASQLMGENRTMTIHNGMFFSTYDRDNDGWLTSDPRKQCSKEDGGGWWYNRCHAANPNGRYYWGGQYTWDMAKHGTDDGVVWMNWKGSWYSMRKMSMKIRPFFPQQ
# mABHD4 FP: inhibits mouse alpha/beta hydrolase domain 4. Q8VD66. purified mABHD4, FP-Rh probe fluorescence polarization. inhibition, % at 8.92 µM. 0.54% of 370,000 active. AID 720543;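 active means inhibition exceeding the mean over every tested compound plus 3 SD, cut at about 30% in these data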;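 further: 0% = plate median of compound wells and 100% = S159A mutant with DMSO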
#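 Assay system: mouse ABHD4 enzyme, wild type / Also added: fluorescent activity-based probe FP-Rh / Doses: single nominal dose of 8.92 µM, 0.89% DMSO final / Timing: 45 min compound pre-incubation plus 60 min probe step, 25 °C / Signal: FP readout, ex 525 nm / em 598 nm / Control set: S159A mutant/DMSO as 100%, compound-well median as 0%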
# SIAE primary: blocks human sialic acid acetylesterase; AID 1053197; SIAE FP-Rh probe binding, fluorescence polarization; 0.69% of 370,000 active; inhibition, % at 9.66 µM;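 active means inhibition above a cutoff: mean of compounds within the control limits plus 3 SD of those, cut at about 17% in these data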;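 further: 0% = plate median of compound wells and 100% = probe without SIAE protein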
# HTRA1 inhibitor: blocks human HTRA1 serine peptidase | recombinant HTRA1, FP-rhodamine activity-based probe, fluorescence polarization | AID 504803 | 0.5% of 340,000 active | inhibition, % at 5.96 µM; in the data active means inhibition above about 36%;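 further: 0% = enzyme with DMSO and 100% = wells lacking enzyme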
# DDE Tn7 FP inh: inhibitors of Tn7 peptide binding to human fibrin DD(E); P02675; FP displacement of FITC-Tn7 peptide from fibrin DD(E); 0% = median of compound wells per plate; inhibition, % at 8.3 µM; 0.13% of 370,000 active;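 active means inhibition above the mean of compounds falling within the control limits plus 3 SD of them, cut at about 14% in these data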;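 further: 0% = plate median of compound wells and 100% = 10 µM Aha-Tn7 peptide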
#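 Measure: % inhibition scaled between sample-field median and high-control FP; Test system: human fibrin DD(E); Quantity: 2 µM final DD(E) protein; Doses: one dose, 8.3 µM nominal; Schedule: compound with protein 10 min, then 3 h after probe, room temperature; Detection: fluorescence polarization; Medium: Tris buffer with calcium and detergent, pH 7.8.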
# TCR-CD3 inh: human TCR-CD3 binding inhibition; AID 651800; inhibition, % at 9.4 µM; TAMRA-labeled TCR probe fluorescence, biochemical; 0.37% of 360,000 active;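 further: recombinant mutant TCR 2C K166C tagged with TAMRA read by polarization; 0% = receptor in buffer alone and 100% = receptor with positive control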
# BSA TAMRA ctr: BSA probe counter-screen for TCR-CD3 inhibitors; inhibition, % at 9.4 µM; TAMRA-labeled BSA probe fluorescence counterscreen; shares compounds with TCR-CD3 inh; AID 652035; 10% of 1,200 active; in the data active means inhibition above about 23%;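 further: 0% = buffer low control and 100% = reference high control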
# TCR-CD3 inh conf: TCR-CD3 interaction inhibition, confirmation | AID 652036 | inhibition, % at 9.4 µM | shares compounds with TCR-CD3 inh | TAMRA-labeled TCR probe fluorescence binding assay | 48% of 1,200 active
# * hit, by the source's call; . = no result shown. A selection: hits, their analogues and other compounds. The true share with any hit is near 1.8%. Unless noted, no stated cut-off is given here; in the data, active means inhibition above about 19%; inactive means the rest.
SMILES,DDE Tn6 FP inh,mABHD4 FP,SIAE primary,HTRA1 inhibitor,DDE Tn7 FP inh,TCR-CD3 inh,BSA TAMRA ctr,TCR-CD3 inh conf
CCCCCC(=O)NC(=S)NC1C2CC3CC(C2)CC1C3 (stereo not drawn),-2,6,-3,-15,-7,35*,2,29*
Cc1ccccc1CN1CCCCC(NC(=O)c2ccc(F)cc2F)C1=O (stereo not drawn),-12,1,0,.,8,.,.,.
O=C1C(=Cc2cn(-c3ccccc3)nc2-c2ccc(OCc3ccccc3)cc2)SC(=S)N1CCS(=O)(=O)O,-16,-106,-97,.,-2,26*,1,19*
CC(=O)N1c2ccc(S(=O)(=O)NCC3CCC(C(=O)NCc4ccco4)CC3)cc2CC1C (stereo not drawn),1,5,-3,13,2,-6,.,.
CC(=O)c1c(C)oc2c1cc(NS(=O)(=O)c1ccc(C(=O)O)cc1)c1ccccc12,1,7,-8,-12,1,-5,.,.
O=[N+]([O-])c1ccc(S(=O)(=O)N2CCN=C2SCc2ccc(F)cc2)cc1,-1,1,1,-1,0,3,.,.
O=C(CCNC(=O)C1CCN(S(=O)(=O)c2ccc(F)cc2)CC1)NCc1ccc(Cl)cc1,-5,2,1,9,5,3,.,.
Cc1ccc(C)c(N(CC(=O)Nc2ccc(-c3nc4ccc(C)cc4s3)cc2)S(C)(=O)=O)c1,8,-4,-5,-51,7,20*,9,15
N#Cc1c(SCC(=O)Nc2nc3ccccc3s2)sc2c(O)cc(=O)[nH]c12,-16,-23,-42,-15,8,19*,-14,15
O=C(NCCc1cccc(Cl)c1)c1ccc(Cl)c([N+](=O)[O-])c1,1,-23,-7,-14,3,30*,3,1
O=C(CCNC(=O)c1ccccc1Cl)NNC(=O)c1ccccc1O,3,-1,2,0,0,23*,-16,18
O=C1SC(SCc2ccccc2)=N/C1=C\c1ccc(C(=O)O)cc1,3,8,-2,-2,4,9,.,.
O=C(N/N=C/C(Br)=C\c1ccccc1)c1ccco1,-1,-5,-2,.,3,170*,0,4
CCCNC(=O)C1(C)CCCN(C(=O)COc2ccc(Cl)cc2Cl)C1 (stereo not drawn),-6,-11,-2,.,0,-4,.,.
O=c1c(OC2OC(CO)C(O)C(O)C2OC2OC(CO)C(O)C(O)C2O)c(-c2ccc(O)cc2)oc2cc(O)cc(O)c12 (stereo not drawn),5,1,8,1,-1,23*,-4,14
CCN(CC)S(=O)(=O)c1ccc2[nH]c(=O)cc(C(=O)NCC3CCCO3)c2c1 (stereo not drawn),-8,1,-5,1,-7,0,.,.
Cc1ccc(C(=O)NNC(=O)c2ccccc2O)cc1S(=O)(=O)N1CCCCC1,-2,12,1,25,-1,24*,-4,23*
O=[N+]([O-])c1ccc(Nc2ccccc2)c2nonc12,-5,-6,-4,4,-1,-8,.,.
COCCNC(=O)CSCc1nc(-c2ccc(SC)cc2)oc1C,0,-5,-1,4,3,33*,8,3
O=C(O)c1cccc(-c2ccc(/C=c3/sc4nc5ccccc5n4c3=O)o2)c1,-1,15,-14,-5,0,15,.,.
Cc1ccc(S(=O)(=O)N2CCC(=O)N(C(CO)C(C)C)CC2)cc1 (stereo not drawn),2,-2,-4,6,4,103*,-3,-3
CCOc1ccc(C(=O)N2CCN(S(=O)(=O)c3cccs3)CC2)c(OCC)c1,1,27,-3,-11,-1,-5,.,.
c1coc(-c2nnc(-c3ccco3)nn2)c1,-3,27,14,11,2,28*,-10,16
O=C(CSc1nc2ccccc2c(=O)n1-c1ccc(F)c(Cl)c1)Nc1cccc(S(=O)(=O)N2CCOCC2)c1,4,-44,-57,-35,3,22*,7,19*
COc1ccc(NS(=O)(=O)c2cc(NC(=O)c3cnc(C)cn3)ccc2N2CCCC2)cc1,3,2,2,-2,1,3,.,.
SMILES,DDE Tn6 FP inh,mABHD4 FP,SIAE primary,HTRA1 inhibitor,DDE Tn7 FP inh,TCR-CD3 inh,BSA TAMRA ctr,TCR-CD3 inh conf
COc1cc(OC)cc(C(=O)N/N=C/c2ccc(OC)c(COc3ccc4ccccc4c3)c2)c1,-7,-83,-84,-89,-3,40*,9,35*
CC(=O)Nc1ccccc1-c1cccc2nccn12,6,6,-6,.,-8,-3,.,.
COc1ccc(-c2noc(C3CCCN(C(=O)Nc4cccc(C)c4)C3)n2)cc1 (stereo not drawn),1,-10,0,.,9,.,.,.
COCCN1CCCc2nc(-c3ccc(F)cc3)ccc21,8,6,-2,.,-4,6,.,.
O=C(NNC(=O)c1ccc2ccccc2c1O)c1cccs1,-3,6,10,16,-6,40*,-2,33*
Cc1cccc(C(=O)NNC(=O)c2c(-c3ccccc3Cl)noc2C)c1O,4,2,1,0,1,29*,-1,16
CC[C@H]1CN2CCc3cc(OC)c(OC)cc3C2C[C@@H]1C[C@H]1NCCc2cc(OC)c(OC)cc21 (stereo partly drawn),-3,8,7,0,4,7,.,.
Cn1cnc2c(cnn2C)c1=O,2,-2,4,5,-1,28*,1,3
CCC(=O)NC(=S)NNC(=O)c1ccc(OC)cc1,-1,7,4,-4,2,20*,-3,6
CC(CCN1CCC(C(O)(c2ccccc2)c2ccccc2)CC1)Oc1ccc(F)cc1 (stereo not drawn),1,2,-31,.,-9,.,.,.
Nc1nc(COc2ccccc2C=O)nc(Nc2ccccc2)n1,-1,-2,-16,-25,6,-2,.,.
COc1cccc(NC(=O)CN(C)C(=O)/C=C/c2cn(-c3ccccc3)nc2-c2ccc(C)cc2)c1,-12,-95,-122,-114,-1,36*,32*,63*
